This is an account of results in publication PMC6315097 (The Korean Journal of Physiology & Pharmacology : Official …, 2018).

Data set [1] has as its system male C57BL/6 mice. Nature of the data set: Total GLP-1 in plasma after glucose loading in normoglycemic mice. The data set is classed as in vivo. Particulars: 30 min after glucose loading. A digest of the protocol:
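Fasted (16 h) 8-week-old male C57BL/6 mice, 7 per group, dosed orally with test compound or vehicle 30 min before a 2 g/kg glucose load. Plasma collected from the subclavian vein 30 min after loading. Total GLP-1 measured by multispecies ELISA. One-way ANOVA with Dunnett's test versus vehicle.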

Another data set deals with db/db mice. The experiment in a line: 4-week repeated administration in db/db mice. The data set is classed as in vivo. Particulars: 4-week repeated oral dosing. A digest of the protocol:
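Male db/db mice, 8 weeks old, 7 per group, allocated by HbA1c and blood glucose after a 16 h fast. Test compound given orally once daily for 28 days. HbA1c measured from tail-vein blood on days 0 and 28. Blood glucose checked twice weekly. Body weight taken daily. OGTT on day 29, 24 h after the last dose: glucose 2 g/kg, samples at −60, 0, 15, 30, 60 and 120 min. Mean±S.E.M.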

Data set [2] has as its system male C57BL/6 mice. Nature of the data set: Oral glucose tolerance test in normoglycemic mice. In kind it is in vivo. A digest of the protocol:
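Male C57BL/6 mice, 8 weeks old, fasted 16 h. Test compound given orally 30 min before a glucose load of 2 g/kg (10 ml/kg). Tail-nick blood glucose read by glucose strip before loading and at 0, 15, 30, 60 and 120 min after. Glucose AUC0–120min calculated by the trapezoidal rule. n=6; mean±S.E.M.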

A further data set concerns mice. Particulars: cited from earlier work.
Data set [3] concerns male C57BL/6 mice. Nature of the data set: Urinary glucose excretion over 24 h in normoglycemic mice. In kind it is in vivo. Conditions: single oral dose 3 mg/kg with 2 g/kg glucose, 24 h urine. A digest of the protocol: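 Male C57BL/6 mice, 8 weeks old, 3 per group, allocated by body weight and fasted overnight. […] Urine collected in metabolism cages over 24 h. Urine volume and glucose measured by clinical chemistry analyser and normalised to body weight.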

The nature of data set [4]: Pharmacokinetic profiles in male C57BL/6 mice. In kind it is in vivo. Particulars: for AUC(0-t): AUC0-24hr.
The next data set deals with T1, human SGLT2 (Homo sapiens, UniProt P31639).
T1 sequence (P31639 1-672): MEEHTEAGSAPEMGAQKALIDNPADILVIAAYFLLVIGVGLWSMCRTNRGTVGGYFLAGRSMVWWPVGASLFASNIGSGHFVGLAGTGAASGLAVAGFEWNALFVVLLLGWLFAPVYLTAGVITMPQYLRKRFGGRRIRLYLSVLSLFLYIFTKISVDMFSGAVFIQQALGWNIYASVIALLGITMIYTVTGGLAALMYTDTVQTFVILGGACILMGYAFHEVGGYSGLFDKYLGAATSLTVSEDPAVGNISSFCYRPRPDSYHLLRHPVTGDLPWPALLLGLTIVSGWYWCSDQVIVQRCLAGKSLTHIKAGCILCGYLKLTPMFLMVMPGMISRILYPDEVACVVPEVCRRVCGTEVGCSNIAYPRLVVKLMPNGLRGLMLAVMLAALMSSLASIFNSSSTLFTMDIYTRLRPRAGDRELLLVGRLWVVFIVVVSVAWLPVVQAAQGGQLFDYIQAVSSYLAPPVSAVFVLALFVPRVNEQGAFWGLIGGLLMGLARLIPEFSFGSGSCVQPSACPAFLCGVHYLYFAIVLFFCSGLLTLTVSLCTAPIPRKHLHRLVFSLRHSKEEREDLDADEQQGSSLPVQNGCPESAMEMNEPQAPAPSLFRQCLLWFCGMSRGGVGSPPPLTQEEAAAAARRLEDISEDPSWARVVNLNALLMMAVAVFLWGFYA
The experiment in a line: [14C]-AMG uptake inhibition in HEK293 cells stably expressing human SGLT2. In kind it is cell-based. Conditions: human SGLT2 vs human SGLT1, in vitro.

[5] abbreviates: single oral 1 mg/kg 30 min before glucose 2 g/kg.
Where [6] appears, read: male, C57BL/6, mouse, plasma, po.
The mark [7] stands for this setting: male, C57BL/6, mouse, plasma, po, 0.3 mg/kg, mice.
Setting [8] is: male, C57BL/6, mouse, plasma, po, 1 mg/kg, mice.

As usually defined, the Tmax is the time from dosing to the highest level. What is called half-life is the time needed for the level to fall by half in the phase considered. In general, AUC(0-t) refers to exposure summed from dosing to a finite time, without extrapolation to infinity. In general, Cmax refers to the maximum level reached in the sampled fluid or tissue.

Structures are written as SMILES.

Regarding `CCOc1ccc(Cc2cc([C@@H]3O[C@H](CO)[C@@H](O)[C@H](O)[C@H]3O)ccc2Cl)cc1` [Dapagliflozin, (1S)-1,5-anhydro-1-C-{4-chloro-3-[(4-ethoxyphenyl)methyl]phenyl}-D-glucitol, reference compound], the “Total GLP-1 in plasma” value in the data set on male C57BL/6 mice [1] (single oral 1 mg/kg) was determined as 15.5 ± 5.7 pM. In the data set on db/db mice, the “change in body weight compared to vehicle-treated db/db mice” value was “did not induce a significant change in body weight”. Further, the “effect on blood glucose increases during OGTT” value in the data set on male C57BL/6 mice [2] (setting [5]) is on record as “decreased blood glucose increases during OGTT”.

Turning to `OC[C@H]1O[C@@H](c2ccc(Cl)c(Cc3ccc(O[C@H]4CCOC4)cc3)c2)[C@H](O)[C@@H](O)[C@@H]1O` [Empagliflozin], in the data set with mice (SGLT1 and SGLT2 double-knockout mice), the “reduction of glucose reabsorption” value is given as 100%. The “inhibition of glucose reabsorption” value with mice (wild-type mice) is recorded as 56%.

In the data set with male C57BL/6 mice [3], `CCc1ccc(Cc2cc([C@@H]3O[C@H](CO)[C@@H](O)[C@H](O)[C@H]3O)cc3c2CCC3)cc1` [HM41322, (2S,3R,4R,5S,6R)-2-[7-(4-ethylbenzyl)-2,3-dihydro-1H-inden-5-yl]-6-(hydroxymethyl)tetrahydro-2H-pyran-3,4,5-triol] showed a Urinary glucose excretion of 19.32±1.16 mg/g body weight. Besides, the “Total GLP-1 in plasma” value in the data set on male C57BL/6 mice [1] (single oral 0.3 mg/kg) amounted to 15.0 ± 6.6 pM; with male C57BL/6 mice [1] (single oral 1 mg/kg) it was 18.0 ± 5.0 pM; in the data set with male C57BL/6 mice [1] (single oral 3 mg/kg, 3 mg/kg), 34.2 ± 9.7 pM. In data set [4] (setting [6]), the time to peak (Tmax) is 0.5 h. In addition, the half-life in data set [4] (setting [6]) is 3.1 h. Further, the AUC(0-t) in data set [4] (setting [7]) stood at 473 ng·h/mL; in data set [4] (setting [8]) it was 1300 ng·h/mL; in data set [4] (male, C57BL/6, mouse, plasma, po, 3 mg/kg, mice) it was 5460 ng·h/mL. The Cmax in data set [4] (setting [7]) came to 142 ng/mL; in data set [4] (setting [8]), 439 ng/mL. The compound further returned a maximum plasma level in data set [4] (mice, single oral dose 0.1 mg/kg) of 142 ng/mL. In the data set on db/db mice, the “change in body weight compared to vehicle-treated db/db mice” value is reported as “did not induce a significant change in body weight”. Besides, the “selectivity for SGLT2 over SGLT1” value on human SGLT2 is 10 fold. The “area under the curve (AUC) of glucose tolerance, OGTT 120 min” value in the data set on male C57BL/6 mice [2] (single oral 0.3 mg/kg 30 min before glucose 2 g/kg) stood at 303.3 ± 60.17 mg·h/dL; in the data set with male C57BL/6 mice [2] (setting [5]), 228.5 ± 16.96 mg·h/dL; with male C57BL/6 mice [2] (single oral 3 mg/kg 30 min before glucose 2 g/kg), 170.7 ± 13.14 mg·h/dL.
